# Screening data: PubChem BioAssay, Broad Institute
# A selection: hits, their analogues and other compounds. The true share with any hit is near 3.2%.
# AF4-AF9 inh – inhibitors of AF4 peptide binding to AF9, primary screen, biochemical, AlphaScreen, biotin-AF4 peptide, FLAG-AF9, single point | Protein AF-9 (Homo sapiens), P42568 | inhibition, % at 10 µM | 350,000 compounds, 0.47% hits | AID 651704, 2012;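 active means every replicate reaching a set inhibition limit, whatever the replicate mean, cut at about 25% in these data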;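 further: 0% = plate neutral control median and 100% = total signal loss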
# Target sequence (P42568 whole entry, looked up): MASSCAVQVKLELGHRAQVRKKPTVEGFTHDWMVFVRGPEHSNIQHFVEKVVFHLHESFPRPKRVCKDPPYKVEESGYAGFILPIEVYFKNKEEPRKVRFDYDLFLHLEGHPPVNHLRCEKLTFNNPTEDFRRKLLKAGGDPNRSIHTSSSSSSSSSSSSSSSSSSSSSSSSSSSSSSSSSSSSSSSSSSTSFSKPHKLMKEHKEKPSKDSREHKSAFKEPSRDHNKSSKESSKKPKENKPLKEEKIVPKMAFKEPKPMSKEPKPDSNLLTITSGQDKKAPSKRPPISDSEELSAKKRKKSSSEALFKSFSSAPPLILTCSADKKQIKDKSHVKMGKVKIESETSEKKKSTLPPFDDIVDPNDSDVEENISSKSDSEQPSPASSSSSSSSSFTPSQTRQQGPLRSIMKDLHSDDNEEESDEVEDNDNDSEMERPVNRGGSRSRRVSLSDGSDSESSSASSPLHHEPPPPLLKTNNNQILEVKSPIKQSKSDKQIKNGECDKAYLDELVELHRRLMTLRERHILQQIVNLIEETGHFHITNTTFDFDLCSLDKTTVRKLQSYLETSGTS
# Cneo AK release – Cryptococcus neoformans cell lysis inducers, primary screen, AK release luminescence, single concentration. lysis activity, % at 15 µM. 360,000 compounds, 0.2% hits. AID 651654, 2012. C. neoformans lysis, adenylate kinase release luminescence, 4 h; normalised: neutral wells 0, clomiphene wells 100;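 active means mean lysis activity across replicates of at least 80%, whatever share of replicates individually reach that level; inactive means mean lysis activity below 80%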
#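 Signal: Adenylate kinase release luminescence | Assay system: Log-phase Cryptococcus neoformans yeast cells | Input: Cells at 5 × 10^6 per mL | Buffer or medium: Fresh YPD growth medium | Compound: Single dose | Schedule: Static 4 h at 37 °C with compound, 1 h detection | Controls: Clomiphene | Read-out: Luminescence rise reflecting yeast cell lysis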
# PfHsp90 yeast 2 – growth inhibition of PfHsp90-expressing yeast, primary screen, antimalarial PfHsp90 inhibitor project, S. cerevisiae, BacTiter-Glo luminescence, single point, set 2; BacTiter-Glo ATP, 48 h; yeast lacking PDR1 and PDR3 efflux regulators; inhibition, % at 9.4 µM; 310,000 compounds, 0.32% hits; AID 504621, 2011;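 active means every replicate shows inhibition above about 80%, whatever the replicate mean, limit read from the data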;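 further: 0% = DMSO neutral controls and 100% = 20 µM radicicol positive controls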
# rRNA inh HTS – reduced GFP signal of wild-type E. coli, primary screen, bacterial rRNA inhibitor project, GFP/RFP fluorescence, OD600, single point. E. coli WT GFP vs humanized-ribosome RFP mutants, 24 h; hits give low values; DMSO median 0, no signal -100. GFP signal change (wild-type ribosome), % (test concentration not listed). AID 720706, 2013. 350,000 compounds, 1.6% hits;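 active means significant combined selectivity score with lowered wild-type GFP, culture density cut under 30%, mutant RFP and density less affected; inactive means any of these conditions unmet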
# DENV2 CPE rescue – inhibitors of DENV2 cytopathic effect, primary screen, cell-based, plate reader, single concentration; DENV2-infected cells, cytopathic effect rescue; CPE inhibition, % at 9.99 µM; 350,000 compounds, 1.7% hits; in the data active means CPE inhibition above about 20%, passing the limit was not always enough; tested in BHK-21 cells;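 further: 0% = median of neutral control wells and 100% = median of positive control wells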
# S100A4 inh HTS – inhibitors of S100A4-myosin IIA peptide binding, primary screen, biochemical, fluorescence polarization, TAMRA-MyoIIA peptide | 360,000 compounds, 0.14% hits | inhibition, % at 10.7 µM | AID 652163, 2013 | Protein S100-A4 (Homo sapiens), P26447;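 active means mean inhibition of at least 70% across replicates, with every replicate also reaching that level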
# Target sequence (P26447 whole entry, looked up): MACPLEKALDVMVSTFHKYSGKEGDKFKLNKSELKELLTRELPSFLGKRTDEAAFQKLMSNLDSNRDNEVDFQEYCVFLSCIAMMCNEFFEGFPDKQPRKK
#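 Test system: S100A4 monomer protein. Medium: HEPES buffer with Ca2+, pH 7.2. Reagent: fluorescent myosin IIA peptide, 5 nM. Compound dosing: single-point compound testing. Timing: 5 min between mix addition and reading. Benchmarks: DMSO neutral and TFP positive wells.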
# * hit, by the source's call; ? = inconclusive; . = no result shown; ! = a repeat was not active.
SMILES,AF4-AF9 inh,Cneo AK release,PfHsp90 yeast 2,rRNA inh HTS,DENV2 CPE rescue,S100A4 inh HTS
Cc1noc(C)c1NC(=O)N(C)C[C@H]1Oc2c(NC(=O)Nc3ccc(C(F)(F)F)cc3)cccc2C(=O)N([C@H](C)CO)C[C@H]1C,-2,-2,.,.,8,-3
Cc1ccc(S(=O)(=O)N(C)C[C@@H]2OCCCC[C@@H](C)Oc3ccc(NS(=O)(=O)c4c(C)noc4C)cc3C(=O)N([C@H](C)CO)C[C@@H]2C)cc1,2,1,.,16,-2,4
O=C(NCc1ccc(F)cc1)C1C2C=CC3(CN(Cc4cccnc4)C(=O)C13)O2 (configuration not stated),.,116*,11,.,.,.
COC(=O)C[C@@H]1CC[C@H]2[C@H](COc3ccc(NC(=O)c4cnccn4)cc3C(=O)N2C)O1,0,-1,.,-3,-12,-44
CN1C(=O)c2cc(NC(=O)c3cnccn3)ccc2OC[C@@H]2O[C@@H](CC(=O)NCC3CCCCC3)CC[C@H]21,0,53,.,1,30*,4
CN(C)CCCN1c2ccccc2Sc2ccc(C(F)(F)F)cc21,21,4,14,.,8,1
O=C(N[C@H]1CC[C@H](CCNC(=O)c2ccccc2F)O[C@H]1CO)c1cnccn1,-1,5,.,0,1,-6
CCN(C(=O)c1cnc(NC(C)C)cc1C(F)(F)F)c1ccc(Cl)cc1Cl,-5,1,5,-23*,?,2
O=C(c1ccc(F)cc1)N1CC2(C1)[C@@H](c1ccccc1)[C@@H](CO)N2Cc1ccccn1,-2,.,.,5,-6,-11
CCNC(=O)[C@H]1[C@H](CO)[C@H]2Cn3c(ccc(-c4ccccc4F)c3=O)[C@H]2N1CC,-1,1,.,1,0,-4
CCN(CC)c1ccc(NC(=O)Nc2ccccc2)cc1,25*,-4,1,8,-5,-15
C[C@@H]1CN([C@@H](C)CO)C(=O)c2cc(C#CC3CC3)cnc2O[C@@H]1CN(C)C(=O)Nc1ccccc1,-1,-2,.,-3,5,-4
O=C(O)CC(NC(=O)C12CC3CC(CC(C3)C1)C2)c1ccc(OC2CCCC2)cc1 (configuration not stated),-4,2,9,-2,22*,-2
O=C(Nc1ccccc1)C1=C[C@H](c2csc3ccccc23)C[C@H](OCCCCO)O1,0,3,19,1,20*!,11
CO[C@@H]1CN(C)C(=O)c2cc(NS(=O)(=O)c3ccc(C)cc3)ccc2OC[C@@H](C)N(C)C[C@@H]1C,-2,139*,.,2,4,25
CN1[C@H](C(=O)NC2CCC2)[C@@H](CO)[C@@H]2Cn3c(ccc(/C=C/c4ccccc4)c3=O)[C@@H]21,-5,-1,.,-2,-6,-20
COc1ccc2c3c([nH]c2c1)[C@H](CO)N(C(=O)NC(C)C)CC31CCN(C(=O)c2ccncc2)CC1,.,.,.,1,.,.
C[C@H]1CCCCO[C@H](CN(C)C(=O)Cc2ccccc2)[C@@H](C)CN([C@@H](C)CO)C(=O)c2cc(NS(=O)(=O)c3ccc(Cl)cc3)ccc2O1,-3,-1,.,0,28*,-3
COc1ccc(Cl)cc1NC(=O)N1CCN(c2ccccc2OC)CC1,1,-2,1,-30*,0,5
C[C@H](CO)N1C[C@H](C)[C@H](CN(C)S(C)(=O)=O)Oc2ncccc2C1=O,-5,-1,.,3,7,6
O=[N+]([O-])c1c(Nc2ccccn2)cc(Cl)c2nonc12,0,.,108*,-13,2,3
O=C(C[C@H]1CC[C@H]2[C@@H](COC[C@@H](O)CN2C(=O)c2ccc(F)cc2)O1)NCCCN1CCOCC1,-23,3,.,0,20*,-14
CC(C)NC(=O)N(C)C[C@@H]1Oc2ccc(NC(=O)CCCCCC(=O)Nc3ccccc3N)cc2C(=O)N([C@H](C)CO)C[C@H]1C,0,.,.,1,6,-4
CC[C@@H](CCC=C(C)C)C(=O)N(Cc1ccccc1)c1ccccc1,2,-3,5,-2,-11,0
C[C@H]1CN([C@@H](C)CO)C(=O)c2cc(NC(=O)Nc3ccccc3)ccc2O[C@@H]1CN(C)S(C)(=O)=O,-5,-6,.,3,-16,8
SMILES,AF4-AF9 inh,Cneo AK release,PfHsp90 yeast 2,rRNA inh HTS,DENV2 CPE rescue,S100A4 inh HTS
Cc1cc(C(=O)Nc2sc3c(c2C#N)CCCC3)no1,-20,-4,26,-31*,-3,1
NNC(=S)NC1CC2CC1C1C=CCC21 (configuration not stated),.,4,-4,-21*,-5,1
CNC[C@H]1Oc2ccc(NC(=O)Cc3ccccc3)cc2CC(=O)N([C@H](C)CO)C[C@H]1C,0,-1,.,4,-9,-64
CC(C)NC(=O)NCC[C@@H]1CC[C@@H](NC(=O)CN(C)C)[C@@H](CO)O1,1,97*,.,0,-3,-3
O=C(NC(=S)N1CCCCC1)c1csc([N+](=O)[O-])c1,1,5,-10,-23*,1,-3
C[C@@H]1CN([C@@H](C)CO)C(=O)c2cc(N(C)C)ccc2O[C@@H](C)CCCCO[C@H]1CN(C)Cc1ccccc1,4,6,.,3,-20,1
C[C@@H]1CN([C@@H](C)CO)C(=O)c2cc(N(C)C)ccc2O[C@H]1CN(C)Cc1ccc(-c2ccccc2)cc1,34*,0,.,-3,3,-4
